Compound activity from PubChem.
VIM-2 inhibitor: inhibitors of Pseudomonas aeruginosa VIM-2 metallo-beta-lactamase | purified VIM-2, nitrocefin hydrolysis, epi-absorbance fluorescence | 290,000 tested, 0.89% active | inhibition, % at 5.6 µM;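 active means inhibition above the mean of all tested compounds plus 3 SD, cutoff set per screening run, cut at about 7.5% in these data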;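 further: red hydrolysis product quenches plate fluorescence so inhibitors raise well fluorescence; 0% = enzyme with DMSO and 100% = DMSO without enzyme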
dFosB act-1: enhances mouse delta FosB homodimer DNA binding | P13346 | purified delta FosB, TAMRA-CDK5 oligo fluorescence polarization; percent of positive-control signal above neutral wells | activation, % at 25 µM | 340,000 tested, 0.99% active;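 active means mean activation above about 17%, with every replicate also reaching it, limit read from the data, passing the limit was not always enough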
Target sequence (P13346 whole entry, looked up): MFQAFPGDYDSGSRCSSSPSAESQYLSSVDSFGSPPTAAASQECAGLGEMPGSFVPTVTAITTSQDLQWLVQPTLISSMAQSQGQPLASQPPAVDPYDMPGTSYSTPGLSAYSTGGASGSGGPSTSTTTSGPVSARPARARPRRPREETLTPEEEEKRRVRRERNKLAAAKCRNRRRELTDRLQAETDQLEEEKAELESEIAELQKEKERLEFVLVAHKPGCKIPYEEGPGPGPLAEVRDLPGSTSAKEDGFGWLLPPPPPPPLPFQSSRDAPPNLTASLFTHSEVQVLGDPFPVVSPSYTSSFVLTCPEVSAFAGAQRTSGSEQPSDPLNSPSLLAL
IMP-1 inh: inhibitors of Pseudomonas aeruginosa IMP-1 metallo-beta-lactamase | inhibition, % at 5.6 µM | purified IMP-1, nitrocefin hydrolysis, epi-absorbance fluorescence | 290,000 tested, 0.45% active;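 active means inhibition above the mean plus 3 SD of all compounds in the same screening run, cut at about 4.5% in these data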;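 further: 0% = IMP-1 with DMSO and 100% = DMSO wells lacking enzyme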
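System: purified recombinant IMP-1 beta-lactamase. Medium: Zinc- and detergent-supplemented HEPES buffer, pH 7.1. Compound: one 5.6 µM dose […]. Schedule: 15 min preincubation plus 25 min reaction at 25 °C. Technique: Epi-absorbance fluorescence, 480 nm excitation, 530 nm emission.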
m5-HT2A agonist: agonists of mouse serotonin 5-HT2A receptor (HTR2A); P35363; CHO-K1 mHTR2A beta-arrestin complementation, luminescence; percent of 30 µM serotonin response; activation, % at 7.6 µM; 360,000 tested, 0.66% active; AID 624169;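 active means activation above a run cutoff, the mean activation of all tested compounds plus 3 SD, cut at about 14% in these data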;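 further: 0% = plate median of compound wells and 100% = 30 µM serotonin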
dFosB act-2: activators of mouse delta FosB homodimer DNA binding; purified delta FosB, TAMRA-CDK5 oligo fluorescence polarization; normalised: neutral wells 0, positive control 100; AID 588690; shares compounds with dFosB act-1; activation, % at 24.9 µM; 2,400 tested, under 10 active;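 active means highest replicate activation at or above 34% and every replicate reaching that threshold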;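 further: higher polarization means more probe DNA bound by delta FosB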
The depositor's hits bear a star; nt = no result shown. Rows were chosen to be rich in hits. Some 2.5% of all compounds tested hit in one or more screens of this group.

SMILES | VIM-2 inhibitor | dFosB act-1 | IMP-1 inh | m5-HT2A agonist | dFosB act-2
COc1ccc2nc(NC(=O)CS(=O)(=O)Cc3ccccc3)sc2c1 | -2 | 74* | -3 | 4 | -2
COC(=O)CCN1CCC2CC1c1cc(-c3cccc(C)c3)ccc12 (stereo not drawn) | nt | -8 | nt | -6 | nt
CCOc1cc(/C=N/N=C(/N)c2nonc2N)cc(Br)c1OCc1ccc(Cl)cc1 | -3 | 34* | -5 | 0 | 1
Cc1cc(C)c(NC(=O)Cn2nnc(C(=O)NCc3ccc4c(c3)OCO4)c2N)c(C)c1 | -1 | 75* | -2 | 7 | 0
c1ccc(Oc2ccccc2-c2cc(NCCc3cccnc3)n3nccc3n2)cc1 | nt | nt | nt | 5 | nt
O=C(COc1ccc(Cl)cc1)Nc1ccc2oc(-c3ccncc3)nc2c1 | -2 | 37* | -1 | -1 | -1
Cc1[nH]c2ccccc2c1C(=O)C(=O)N1CCN(C(=O)c2ccco2)CC1 | 0 | -2 | -1 | 0 | nt
COc1ccc(-c2nc(N)c(C#N)c(-c3cccnc3)c2C)cc1 | -1 | 0 | -4 | 5 | nt
CC(=O)Nc1ccc(S(=O)(=O)NCC2CCC(C(=O)NCCC3=CCCCC3)CC2)cc1 (stereo not drawn) | -4 | 63* | -1 | -1 | 5
NN/C(=C\[N+](=O)[O-])Nc1ccc(Cl)cc1 | -2 | -11 | -1 | 2 | nt
COC(=O)c1cnc(Nc2nc(C(N)c3ccccc3Cl)cs2)nc1C(F)(F)F (stereo not drawn) | nt | nt | nt | 5 | nt
Fc1ccc(Nc2nc(-c3ccncc3)nc3ccccc23)cc1F | -1 | 89* | 1 | 3 | 2
COc1ccc(/C=N/Nc2nc(Nc3ccccc3)nc(N3CCCC3)n2)cc1 | -5 | 47* | -5 | -10 | 1
Cc1cccc(NC(=O)/C(C#N)=C/c2cn(CC(=O)NCc3ccco3)c3ccccc23)c1C | -1 | 37* | -3 | 7 | 0
COc1ccc(Cl)cc1C(=O)NNC(=O)c1cc2ccccc2o1 | nt | 35* | nt | 2 | 1
COC(=O)c1ccccc1NC(=O)N1CCCC1 | -1 | -5 | -5 | 3 | nt
COc1cc(C(=O)Nc2nc3ccc(S(C)(=O)=O)cc3s2)cc(OC)c1C | -1 | 30* | -2 | 3 | 1
Cc1c(C(=O)O)cccc1-c1ccc(/C=N/n2cnnc2)o1 | -1 | -3 | -3 | 6 | nt
Nc1nonc1-n1nnc(C(=O)N/N=C/c2c(F)cccc2Cl)c1-c1ccc2c(c1)OCO2 | -3 | 4 | -1 | 4 | nt
Cc1ccc(-c2cc(C(=O)Nc3cccnc3)[nH]n2)c(O)c1C | -2 | 25* | -1 | 4 | 3
CCOC(=O)c1cc(-c2ccccc2)sc1NC(=O)COC(=O)c1cccc(S(N)(=O)=O)c1 | 2 | 24* | 1 | 4 | -2
O=C(CSc1nc2ccccc2c(=O)n1Cc1ccc(F)cc1)NCc1cccs1 | -3 | 35* | -4 | 1 | -2
Cc1ccccc1NC(=O)C1CCN(c2cc(-c3ccccc3)nc3ncnn23)CC1 | 0 | 24* | -3 | 2 | -5
Cc1c(C(=O)Nc2cccc([N+](=O)[O-])c2)csc1-c1ccccc1 | -3 | 58* | -1 | 2 | 6
O=C(Cn1cnc2sc3c(c2c1=O)CCCC3)NCC(=O)Nc1ccccc1F | 0 | 10 | -2 | -2 | nt
CCN1C(=O)C2C(C1=O)N1C(c3cccs3)C3C(=O)N(CC)C(=O)C3N1C2c1cccs1 (stereo not drawn) | 0 | -1 | -2 | 2 | nt
CC(Sc1ccc(Cl)cc1)C(=O)Nc1ccc2c(c1)OCO2 (stereo not drawn) | -2 | 4 | -1 | -4 | nt
O=C(O)c1cc(S(=O)(=O)Nc2ccc3cn[nH]c3c2)ccc1Cl | nt | -3 | nt | 7 | nt
Cc1nn(-c2ccc(F)cc2)c(Cl)c1/C=C(/CC(=O)O)c1nc2ccccc2s1 | nt | -3 | nt | 0 | nt
COc1ccc(C(=O)Nc2ccc(NC(=O)c3ccco3)cc2)cc1 | -3 | 51* | -2 | -10 | 1
